Reference: ChEMBL document CHEMBL2029337, “Synthesis and antimicrobial activities of structurally novel S,S'-bis(heterosubstituted) disulfides” (Bioorg Med Chem Lett, 2012)
Values after ≈ are worked out from the molar mass of the structure shown. Active and inactive are the calls of the source. No cut-off for these calls is given here.

Key:
[1] = test system: Staphylococcus aureus; experiment: Antibacterial activity against methicillin-susceptible Staphylococcus aureus ATCC 25923 […] by agar dilution method; assay type: functional
[2] = test system: Bartonella sp.; experiment: Antibacterial activity against Bartonella ssp. […] by agar dilution method; assay type: functional
[3] = test system: Staphylococcus aureus; experiment: Antibacterial activity against methicillin-resistant Staphylococcus aureus ATCC 43300 […] by agar dilution method; assay type: functional
[4] = Antibacterial activity against Francisella tularensis subspecies holarctica LVS after 48 hrs by broth dilution method; assay type: functional, Francisella tularensis subsp. holarctica LVS
[5] = test system: Escherichia coli; experiment: Antibacterial activity against Escherichia coli K-12 […] by agar dilution method; assay type: functional, organism-based
[6] = test system: Staphylococcus aureus; experiment: Antibacterial activity against methicillin-resistant Staphylococcus aureus ATCC 43300 assessed as growth inhibition at 20 ug after 24 hrs by agar-diffusion assay in presence of cystine; assay type: functional, organism-based
[7] = test system: Staphylococcus aureus; experiment: Antibacterial activity against methicillin-resistant Staphylococcus aureus ATCC 43300 assessed as growth inhibition at 20 ug after 24 hrs by agar-diffusion assay in presence of PPh3; assay type: functional, organism-based
How it was run: (§1)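 Kirby-Bauer well diffusion on an MRSA lawn (0.5 McFarland suspension swabbed onto tryptic soy agar). Four test agents sat in wells equidistant from a centre well holding 1 mg of additive in DMSO; a DMSO-only centre well served as vehicle control. After overnight incubation at 37 °C, the inhibition zones were examined for size or shape change.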

[8] = test system: Staphylococcus aureus; experiment: Antibacterial activity against methicillin-resistant Staphylococcus aureus ATCC 43300 assessed as growth inhibition at 20 ug after 24 hrs by agar-diffusion assay in presence of CoA; assay type: functional, organism-based; how it was run: as §1
[9] = test system: Staphylococcus aureus; experiment: Antibacterial activity against methicillin-resistant Staphylococcus aureus ATCC 43300 assessed as growth inhibition at 20 ug after 24 hrs by agar-diffusion assay in presence of GSH; assay type: functional, organism-based; how it was run: as §1
[10] = test system: Staphylococcus aureus; experiment: Antibacterial activity against methicillin-resistant Staphylococcus aureus ATCC 43300 assessed as growth inhibition at 20 ug after 24 hrs by agar-diffusion assay in presence of iPrSSiPr; assay type: functional, organism-based; how it was run: as §1
[11] = test system: Staphylococcus aureus; experiment: Antibacterial activity against methicillin-resistant Staphylococcus aureus ATCC 43300 assessed as growth inhibition at 20 ug after 24 hrs by agar-diffusion assay in presence of valine; assay type: functional, organism-based; how it was run: as §1
[12] = test system: Staphylococcus aureus; experiment: Antibacterial activity against methicillin-resistant Staphylococcus aureus ATCC 43300 assessed as growth inhibition at 20 ug after 24 hrs by agar-diffusion assay in presence of lysine; assay type: functional, organism-based; how it was run: as §1
[13] = test system: Staphylococcus aureus; experiment: Antibacterial activity against methicillin-resistant Staphylococcus aureus ATCC 43300 assessed as growth inhibition at 20 ug after 24 hrs by agar-diffusion assay in presence of glycine; assay type: functional, organism-based; how it was run: as §1
[14] = test system: Staphylococcus aureus; experiment: Antibacterial activity against methicillin-resistant Staphylococcus aureus ATCC 43300 assessed as growth inhibition at 10 ug after 24 hrs by agar-diffusion assay in presence of GSH; assay type: functional, organism-based; how it was run: as §1
[15] = test system: Staphylococcus aureus; experiment: Antibacterial activity against methicillin-resistant Staphylococcus aureus ATCC 43300 assessed as growth inhibition at 10 ug after 24 hrs by agar-diffusion assay in presence of glycine; assay type: functional, organism-based; how it was run: as §1
[16] = test system: Staphylococcus aureus; experiment: Antibacterial activity against methicillin-resistant Staphylococcus aureus ATCC 43300 assessed as growth inhibition at 10 ug after 24 hrs by agar-diffusion assay in presence of iPrSSiPr; assay type: functional, organism-based; how it was run: as §1
[17] = test system: Staphylococcus aureus; experiment: Antibacterial activity against methicillin-resistant Staphylococcus aureus ATCC 43300 assessed as growth inhibition at 10 ug after 24 hrs by agar-diffusion assay in presence of PPh3; assay type: functional, organism-based; how it was run: as §1
[18] = test system: Staphylococcus aureus; experiment: Antibacterial activity against methicillin-resistant Staphylococcus aureus ATCC 43300 assessed as growth inhibition at 10 ug after 24 hrs by agar-diffusion assay in presence of lysine; assay type: functional, organism-based; how it was run: as §1
[19] = test system: Staphylococcus aureus; experiment: Antibacterial activity against methicillin-resistant Staphylococcus aureus ATCC 43300 assessed as growth inhibition at 10 ug after 24 hrs by agar-diffusion assay in presence of cystine; assay type: functional, organism-based
[20] = test system: Staphylococcus aureus; experiment: Antibacterial activity against methicillin-resistant Staphylococcus aureus ATCC 43300 assessed as growth inhibition at 10 ug after 24 hrs by agar-diffusion assay in presence of valine; assay type: functional, organism-based; how it was run: as §1
[21] = test system: Staphylococcus aureus; experiment: Antibacterial activity against methicillin-resistant Staphylococcus aureus ATCC 43300 assessed as growth inhibition at 10 ug after 24 hrs by agar-diffusion assay in presence of CoA; assay type: functional, organism-based; how it was run: as §1

SMILES | MIC [1] | Activity [2] | MIC [3] | MIC [4] | Activity [5] | other results
CCCCNSSNCCCC | 8 µg/mL (≈ 38.4 µM) | inactive | 32 µg/mL (≈ 154 µM) | 4 µg/mL (≈ 19.2 µM) | inactive | –
CCN(CC)SSN(CC)CC | 2 µg/mL (≈ 9.6 µM) | inactive | 2 µg/mL (≈ 9.6 µM) | 16 µg/mL (≈ 76.8 µM) | inactive | –
C=CC(=O)O[C@H]1C(=O)N(SC)[C@H]1c1ccccc1Cl | – | – | – | – | – | growth inhibition (GI) [6]: inactive; growth inhibition (GI) [7]: Active; growth inhibition (GI) [8]: inactive; growth inhibition (GI) [9]: inactive; growth inhibition (GI) [10]: Active; growth inhibition (GI) [11]: Active; growth inhibition (GI) [12]: Active; growth inhibition (GI) [13]: Active
CC(C)SSc1ccc([N+](=O)[O-])cc1 | – | – | – | – | – | growth inhibition (GI) [14]: inactive; growth inhibition (GI) [15]: Active; growth inhibition (GI) [16]: Active; growth inhibition (GI) [17]: Active; growth inhibition (GI) [18]: Active; growth inhibition (GI) [19]: inactive; growth inhibition (GI) [20]: Active; growth inhibition (GI) [21]: inactive
c1ccc(SSSSc2ccccc2)cc1 | 8 µg/mL (≈ 28.3 µM) | inactive | 8 µg/mL (≈ 28.3 µM) | 2 µg/mL (≈ 7.08 µM) | inactive | –
C[C@@H](c1ccccc1)N(Cc1ccccc1)SSN(Cc1ccccc1)[C@@H](C)c1ccccc1 | 16 µg/mL (≈ 33 µM) | inactive | 64 µg/mL (≈ 132 µM) | 16 µg/mL (≈ 33 µM) | inactive | –
C[C@H](c1ccccc1)N(Cc1ccccc1)SSN(Cc1ccccc1)[C@H](C)c1ccccc1 | 16 µg/mL (≈ 33 µM) | inactive | 64 µg/mL (≈ 132 µM) | 16 µg/mL (≈ 33 µM) | inactive | –
c1ccc(NSSNc2ccccc2)cc1 | 4 µg/mL (≈ 16.1 µM) | inactive | 4 µg/mL (≈ 16.1 µM) | 0.5 µg/mL (≈ 2.01 µM) | inactive | –
CCCCSSSSCCCC | 64 µg/mL (≈ 264 µM) | inactive | 32 µg/mL (≈ 132 µM) | 4 µg/mL (≈ 16.5 µM) | inactive | –
CC(C)SSSSC(C)C | 32 µg/mL (≈ 149 µM) | inactive | 32 µg/mL (≈ 149 µM) | 8 µg/mL (≈ 37.3 µM) | inactive | –
CC(C)NSSNC(C)C | 32 µg/mL (≈ 177 µM) | inactive | 32 µg/mL (≈ 177 µM) | 2 µg/mL (≈ 11.1 µM) | inactive | –
CC1(C)S[C@@H]2[C@H](NC(=O)Cc3ccccc3)C(=O)N2[C@H]1C(=O)O [PENICILLIN G] | 0.25 µg/mL (≈ 0.748 µM) | – | 64 µg/mL (≈ 191 µM) | – | – | growth inhibition (GI) [14]: Active; growth inhibition (GI) [15]: Active; growth inhibition (GI) [16]: Active; growth inhibition (GI) [17]: Active; growth inhibition (GI) [18]: Active; growth inhibition (GI) [19]: Active; growth inhibition (GI) [20]: Active; growth inhibition (GI) [21]: Active
CCCCOSSOCCCC | 0.25 µg/mL (≈ 1.19 µM) | inactive | 8 µg/mL (≈ 38 µM) | 4 µg/mL (≈ 19 µM) | inactive | –
CC(C)[C@H]1CC[C@H](C)C[C@@H]1OSSO[C@H]1C[C@@H](C)CC[C@@H]1C(C)C | 8 µg/mL (≈ 21.4 µM) | inactive | 8 µg/mL (≈ 21.4 µM) | 4 µg/mL (≈ 10.7 µM) | inactive | –
c1ccc(OSSOc2ccccc2)cc1 | 2 µg/mL (≈ 7.99 µM) | inactive | 2 µg/mL (≈ 7.99 µM) | 1 µg/mL (≈ 3.99 µM) | inactive | –
CCCSSSSCCC | 32 µg/mL (≈ 149 µM) | inactive | 32 µg/mL (≈ 149 µM) | 1 µg/mL (≈ 4.66 µM) | inactive | –

SMILES | MIC [1] | Activity [2] | MIC [3] | MIC [4] | Activity [5] | other results
C=CCN(CC=C)SSN(CC=C)CC=C | 1 µg/mL (≈ 3.9 µM) | inactive | 0.5 µg/mL (≈ 1.95 µM) | 16 µg/mL (≈ 62.4 µM) | inactive | –
CCCNSSNCCC | 8 µg/mL (≈ 44.4 µM) | inactive | 4 µg/mL (≈ 22.2 µM) | 16 µg/mL (≈ 88.7 µM) | inactive | –
CC[C@H](C)OSSO[C@@H](C)CC | 16 µg/mL (≈ 76.1 µM) | inactive | 32 µg/mL (≈ 152 µM) | 16 µg/mL (≈ 76.1 µM) | inactive | –
CC(C)N(SSN(C(C)C)C(C)C)C(C)C | 2 µg/mL (≈ 7.56 µM) | inactive | 1 µg/mL (≈ 3.78 µM) | 32 µg/mL (≈ 121 µM) | inactive | –
CC1CCC(C(C)C)C(OSSOC2CC(C)CCC2C(C)C)C1 (racemic) | 8 µg/mL (≈ 21.4 µM) | inactive | 16 µg/mL (≈ 42.7 µM) | 4 µg/mL (≈ 10.7 µM) | inactive | –
CCCOSSOCCC | 32 µg/mL (≈ 176 µM) | inactive | 32 µg/mL (≈ 176 µM) | 16 µg/mL (≈ 87.8 µM) | inactive | –
CC(C)CN(CC(C)C)SSN(CC(C)C)CC(C)C | 16 µg/mL (≈ 49.9 µM) | inactive | 16 µg/mL (≈ 49.9 µM) | 1 µg/mL (≈ 3.12 µM) | inactive | –
CCC(C)OSSOC(C)CC (configuration not stated) | 16 µg/mL (≈ 76.1 µM) | inactive | 8 µg/mL (≈ 38 µM) | 16 µg/mL (≈ 76.1 µM) | inactive | –
CC(COSSOCC(C)c1ccccc1)c1ccccc1 (racemic) | 16 µg/mL (≈ 47.8 µM) | inactive | 16 µg/mL (≈ 47.8 µM) | 8 µg/mL (≈ 23.9 µM) | inactive | –
CC(C)[C@@H]1CC[C@@H](C)C[C@H]1OSSO[C@@H]1C[C@H](C)CC[C@H]1C(C)C | 8 µg/mL (≈ 21.4 µM) | inactive | 16 µg/mL (≈ 42.7 µM) | 4 µg/mL (≈ 10.7 µM) | inactive | –
O=C(O)c1cn(C2CC2)c2cc(N3CCNCC3)c(F)cc2c1=O [CIPROFLOXACIN] | – | – | – | 0.125 µg/mL (≈ 0.377 µM) | – | –
CN(C)SSN(C)C | 0.25 µg/mL (≈ 1.64 µM) | inactive | 0.5 µg/mL (≈ 3.28 µM) | 8 µg/mL (≈ 52.5 µM) | inactive | –
CCC(C)NSSNC(C)CC (configuration not stated) | 16 µg/mL (≈ 76.8 µM) | inactive | 16 µg/mL (≈ 76.8 µM) | 8 µg/mL (≈ 38.4 µM) | inactive | –
CCC(C)SSSSC(C)CC (configuration not stated) | 32 µg/mL (≈ 132 µM) | inactive | 64 µg/mL (≈ 264 µM) | 16 µg/mL (≈ 66 µM) | inactive | –
CC[C@@H](C)OSSO[C@H](C)CC | 16 µg/mL (≈ 76.1 µM) | inactive | 32 µg/mL (≈ 152 µM) | 16 µg/mL (≈ 76.1 µM) | inactive | –
